# Measured values collected from several papers.
# Protocols differ between the studies behind these lines.
# BRD9: Bromodomain-containing protein 9 (BRD9, Homo sapiens, UniProt Q9H8M2)
Structure (SMILES),target,assay,conditions,endpoint,result
CCN1/C(=C/C(C)=O)Sc2ccc(F)cc21,"D(1B) dopamine receptor (DRD5, Homo sapiens, UniProt P21918)","ligand displacement, radioligand",10 µM,inhibition,2.77%
COc1ccc2oc(-c3ccc4nc(N)oc4c3)c/c(=N\c3ccccc3NC(=O)CCN)c2c1,"Serine/threonine-protein kinase 35 (STK35, Homo sapiens, UniProt Q8TDR2)",binding,1 µM,remaining binding,104%
C1=C/COCc2cc(ccc2OCCN2CCCC2)Nc2nccc(n2)-c2cccc(c2)COC/1,"Activin receptor type-2A (ACVR2A, Homo sapiens, UniProt P27037)",binding,0.1 µM,remaining binding,83%
Cc1ncc(-c2cc3cc(-c4c(C)ccc(O)c4C)cnc3[nH]2)cn1,"Membrane-associated tyrosine- and threonine-specific cdc2-inhibitory kinase (PKMYT1, Homo sapiens, UniProt Q99640)","cell-free assay, TR-FRET",10 µM,inhibition,101%
COc1cc(C(C)(C)O)c(OC)cc1-c1cc(C(C)=O)n2ccccc12,BRD9,"thermal stability, DSF",200 µM,ΔTm,10.5 °C
NC/C(=C\F)COc1cccc(Cn2c(=S)[nH]c(=O)c3[nH]cnc32)c1,"Histamine H3 receptor (HRH3, Homo sapiens, UniProt Q9Y5N1)","ligand displacement, radioligand",10 µM,inhibition,< 50%
CC(=O)c1cc(-c2cccc(CO)c2)c2ccccn12,BRD9,"thermal stability, DSF",200 µM,ΔTm,6.5 °C
CCCCC(=O)Nc1ccc(-c2ccc3ncn(CCC)c(=O)c3c2)cn1,"Bone morphogenetic protein receptor type-1A (BMPR1A, Homo sapiens, UniProt P36894)","binding, competition with immobilised ligand",0.5 µM,remaining binding,84%
COc1cc(C(C)O)c(OC)cc1-c1cc(C(C)=O)n2ccccc12 (stereo not shown),BRD9,"thermal stability, DSF",200 µM,ΔTm,9.9 °C
Cc1cc(O)c(-c2ccc([C@@H](C)CN(C)C)cc2)c2c1[nH]c(=O)c1sccc12,"G protein-coupled receptor kinase 5 (GRK5, Homo sapiens, UniProt P34947)","enzyme activity, inhibitor",0.1 µM,inhibition,-6.65%
